# Test results from ChEMBL document CHEMBL3297708, “Lead optimization of a novel series of imidazo[1,2-a]pyridine amides leading to a clinical candidate (Q203) as a multi- and extensively-drug-resistant anti-tuberculosis agent” (J Med Chem, 2014).
# pIC50: −log10 of the molar value.
# Experiments:
# [1] = system: Mycobacterium tuberculosis; test: Antimycobacterial activity against Mycobacterium tuberculosis H37Rv in macrophages; assay type: functional
# In short: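 M. tuberculosis H37Rv replicating inside macrophages; intracellular MIC80 determined, i.e. concentration inhibiting 80% of growth.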
# [2] = system: Mycobacterium tuberculosis; test: Antimycobacterial activity against Mycobacterium tuberculosis H37Rv in liquid broth culture medium; assay type: functional
# In short: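 M. tuberculosis H37Rv replicating in liquid broth culture medium; MIC80 determined, i.e. concentration inhibiting 80% of growth.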
# [3] = Half life in human liver microsomes; assay type: ADME
# In short: (§1)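 Metabolic stability measured by incubation in human or mouse liver microsomal preparations; half-life reported.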
# [4] = Half life in mouse liver microsomes; assay type: ADME; in short: as §1
# [5] = Solubility of the compound in phosphate buffer at pH 7.4; assay type: physicochemical
# [6] = Solubility of the compound in aqueous solution at pH 2.1; assay type: physicochemical
# [7] = molecular target: Cytochrome P450 2C19 (Homo sapiens, UniProt P33261); test: Inhibition of recombinant CYP2C19 (unknown origin) by LC/MS/MS analysis; assay type: ADME
# In short: (§2)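 Recombinant CYP enzymes (5 pmol/mL) with substrate, in 100 mM potassium phosphate pH 7.4, 3.3 mM MgCl2, with or without 1 mM NADPH; incubated 10 min (CYP1A2, CYP2C9), 20 min (CYP2C19, CYP2D6), or 3 min (CYP3A4); stopped with cold stop solution containing tolbutamide internal standard; metabolite measured by LC-MS/MS.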
# [8] = molecular target: Cytochrome P450 3A4 (Homo sapiens, UniProt P08684); test: Inhibition of recombinant CYP3A4 (unknown origin) by LC/MS/MS analysis; assay type: ADME; in short: as §2
# [9] = molecular target: Cytochrome P450 2D6 (Homo sapiens, UniProt P10635); test: Inhibition of recombinant CYP2D6 (unknown origin) by LC/MS/MS analysis; assay type: ADME; in short: as §2
# [10] = molecular target: T1, Cytochrome P450 1A2 (Homo sapiens, UniProt P05177); test: Inhibition of recombinant CYP1A2 (unknown origin) by LC/MS/MS analysis; assay type: ADME; in short: as §2
# T1 sequence (P05177 whole entry): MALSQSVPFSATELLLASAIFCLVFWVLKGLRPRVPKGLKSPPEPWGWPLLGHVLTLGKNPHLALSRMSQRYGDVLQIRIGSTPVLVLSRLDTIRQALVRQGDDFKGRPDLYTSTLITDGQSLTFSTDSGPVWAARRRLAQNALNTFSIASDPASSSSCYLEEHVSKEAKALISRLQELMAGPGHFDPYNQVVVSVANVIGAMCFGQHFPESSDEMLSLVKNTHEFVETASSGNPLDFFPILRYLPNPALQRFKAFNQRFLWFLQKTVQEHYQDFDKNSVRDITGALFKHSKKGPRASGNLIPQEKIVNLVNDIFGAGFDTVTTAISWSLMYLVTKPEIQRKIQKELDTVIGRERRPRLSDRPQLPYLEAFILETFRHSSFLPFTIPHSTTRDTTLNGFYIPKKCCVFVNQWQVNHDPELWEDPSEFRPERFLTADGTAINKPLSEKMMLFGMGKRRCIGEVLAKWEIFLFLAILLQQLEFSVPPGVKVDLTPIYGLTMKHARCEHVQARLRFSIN
# [11] = molecular target: Cytochrome P450 2C9 (Homo sapiens, UniProt P11712); test: Inhibition of recombinant CYP2C9 (unknown origin) by LC/MS/MS analysis; assay type: ADME; in short: as §2
# Cytochrome P450 2C9, sequence (P11712 whole entry): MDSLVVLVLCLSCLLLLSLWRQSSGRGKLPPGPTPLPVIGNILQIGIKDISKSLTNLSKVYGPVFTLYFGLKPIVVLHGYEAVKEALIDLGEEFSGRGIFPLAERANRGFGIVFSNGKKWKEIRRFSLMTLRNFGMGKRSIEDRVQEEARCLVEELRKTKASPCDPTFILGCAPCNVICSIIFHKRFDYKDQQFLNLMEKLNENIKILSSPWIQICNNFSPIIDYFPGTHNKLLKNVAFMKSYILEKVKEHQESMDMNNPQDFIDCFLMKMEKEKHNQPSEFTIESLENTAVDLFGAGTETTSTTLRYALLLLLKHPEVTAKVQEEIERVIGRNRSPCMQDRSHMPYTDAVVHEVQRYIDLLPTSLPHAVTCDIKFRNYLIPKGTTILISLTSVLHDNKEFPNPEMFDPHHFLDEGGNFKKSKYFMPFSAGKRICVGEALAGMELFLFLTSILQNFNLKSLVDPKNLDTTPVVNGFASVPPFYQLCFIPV
# Cytochrome P450 2C19, sequence (P33261 whole entry): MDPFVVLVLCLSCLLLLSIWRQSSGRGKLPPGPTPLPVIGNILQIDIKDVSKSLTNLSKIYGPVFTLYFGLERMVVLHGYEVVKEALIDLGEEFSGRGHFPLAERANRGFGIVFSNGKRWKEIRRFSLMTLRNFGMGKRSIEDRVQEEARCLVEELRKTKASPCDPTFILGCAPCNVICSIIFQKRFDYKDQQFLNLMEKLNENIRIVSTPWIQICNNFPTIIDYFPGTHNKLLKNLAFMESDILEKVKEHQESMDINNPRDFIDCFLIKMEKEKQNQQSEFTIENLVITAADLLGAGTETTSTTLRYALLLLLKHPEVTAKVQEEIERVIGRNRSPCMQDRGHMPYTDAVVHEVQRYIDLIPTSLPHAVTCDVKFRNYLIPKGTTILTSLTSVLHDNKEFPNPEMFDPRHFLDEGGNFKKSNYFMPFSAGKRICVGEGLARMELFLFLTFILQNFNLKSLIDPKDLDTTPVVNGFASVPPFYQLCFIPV
# Cytochrome P450 3A4, sequence (P08684 whole entry): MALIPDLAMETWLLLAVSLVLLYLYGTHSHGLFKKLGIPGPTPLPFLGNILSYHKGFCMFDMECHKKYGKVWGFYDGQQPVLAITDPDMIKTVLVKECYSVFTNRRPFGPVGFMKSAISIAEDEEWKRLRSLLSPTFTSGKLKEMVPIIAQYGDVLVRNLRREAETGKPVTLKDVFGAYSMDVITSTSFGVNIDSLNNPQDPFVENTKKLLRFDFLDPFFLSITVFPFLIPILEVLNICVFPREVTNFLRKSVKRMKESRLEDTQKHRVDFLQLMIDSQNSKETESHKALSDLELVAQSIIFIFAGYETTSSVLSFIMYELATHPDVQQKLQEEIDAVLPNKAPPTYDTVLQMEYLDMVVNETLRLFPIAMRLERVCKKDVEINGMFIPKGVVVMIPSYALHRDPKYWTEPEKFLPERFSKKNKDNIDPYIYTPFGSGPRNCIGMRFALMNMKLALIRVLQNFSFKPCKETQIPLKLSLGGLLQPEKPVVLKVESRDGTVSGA
# Cytochrome P450 2D6, sequence (P10635 whole entry): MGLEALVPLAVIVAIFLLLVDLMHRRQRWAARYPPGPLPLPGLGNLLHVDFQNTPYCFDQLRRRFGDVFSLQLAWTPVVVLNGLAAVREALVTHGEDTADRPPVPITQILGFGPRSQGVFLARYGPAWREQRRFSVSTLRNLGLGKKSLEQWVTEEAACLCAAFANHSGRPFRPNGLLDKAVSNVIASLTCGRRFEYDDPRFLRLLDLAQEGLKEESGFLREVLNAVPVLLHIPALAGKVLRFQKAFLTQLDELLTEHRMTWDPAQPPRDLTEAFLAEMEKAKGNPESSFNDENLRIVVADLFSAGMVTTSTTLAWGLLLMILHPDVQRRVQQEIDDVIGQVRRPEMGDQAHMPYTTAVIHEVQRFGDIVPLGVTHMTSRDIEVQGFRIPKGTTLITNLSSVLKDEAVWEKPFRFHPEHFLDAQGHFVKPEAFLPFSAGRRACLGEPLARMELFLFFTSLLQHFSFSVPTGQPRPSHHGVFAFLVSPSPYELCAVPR
SMILES,MIC80 [1] [µM],MIC80 [2] [µM],half-life [3] [min],half-life [4] [min],solubility [5] [µg/mL],solubility [6] [µg/mL],pIC50 [7],pIC50 [8],pIC50 [9],pIC50 [10],pIC50 [11]
Cc1nc2ccccn2c1C(=O)NCc1ccc(-c2ccccc2)cc1,0.02,0.25,,,,,,,,,
CCc1nc2cc(Cl)ccn2c1C(=O)NCc1ccc(-c2ccc[nH]2)cc1,0.14,2,> 120,10.8,,,,,,,
CCc1nc2ccc(Cl)cn2c1CC(=O)NCc1ccc(-c2ccccc2)cc1,> 10,> 10,,,,,,,,,
CCc1nc2cc(Cl)ccn2c1C(=O)NCc1ccc(-n2cc3c(c2)CCCC3)cc1,0.00374,0.034,27.3,62.3,,,,,,,
CCc1nc2cc(Cl)ccn2c1C(=O)NCc1ccc(N2CCCCC2)cc1,0.0082,0.016,13.2,2.3,,,,,,,
CCc1nc2ccc(Cl)cn2c1C(=O)NCc1ccc(-c2ccccc2)cc1,0.00139,0.045,22.8,19.3,,,,,,,
CCc1nc2ccc(Cl)cn2c1C(=O)NCc1ccc(-c2ccc(C)cc2)cc1,0.00043,0.0007,30.5,40.6,1.56,1.42,,,,,
CCc1nc2cc(Cl)ccn2c1C(=O)NCc1ccc(-c2ccc(Cl)cc2)cc1,0.00101,0.0013,> 120,> 60,,,,,,,
CCc1nc2cc(Cl)ccn2c1C(=O)NCc1ccc(N2CCC(C(F)(F)F)CC2)cc1,0.00047,0.0008,6.5,5.1,,,,,,,
CCc1nc2ccccn2c1C(=O)NCc1ccc(-c2ccccc2)cc1,0.097,0.063,27.1,,,,,,,,
CCc1nc2cc(Cl)ccn2c1C(=O)NCc1ccc(N2CCC(c3ccc(Cl)cc3)CC2)cc1,0.00046,0.001,67.3,112,,,6.42,< 4.40,< 4.40,< 4.40,6.72
CCc1nc2cc(Cl)ccn2c1C(=O)NCc1ccc(N2CCC(Cl)CC2)cc1,0.002,0.019,11,5.2,,,,,,,
CCCc1nc2ccccn2c1C(=O)NCc1ccc(-c2ccccc2)cc1,0.05,1.18,22.4,8.7,,,,,,,
CCc1nc2cc(Cl)ccn2c1C(=O)NCc1ccc(N2CCCCCC2)cc1,0.01,0.035,2.9,1.9,,,,,,,
CCc1nc2cc(Cl)ccn2c1C(=O)NCc1ccc(N2CC3CCCCC3C2)cc1 (configuration not stated),0.0094,0.025,14.9,6.3,,,,,,,
CCc1nc2cc(Cl)ccn2c1C(=O)NCc1ccc(N2CCN(C)CC2)cc1,0.36,4.39,117,12.1,,,,,,,
Cc1nc2ccc(Cl)cn2c1C(=O)NCc1ccc(-c2ccccc2)cc1,0.042,0.175,> 120,> 60,,,,,,,
CCc1nc2cc(Cl)ccn2c1C(=O)NCc1ccc(N2CCN(C(C)C)CC2)cc1,0.14,3,> 120,8.9,,,,,,,
CCc1nc2ccc(Cl)cn2c1C(=O)NCc1ccc(N2CCC(c3ccc(Cl)cc3)CC2)cc1,0.0013,0.0041,57.9,116,2.59,39.7,5.17,< 4.40,< 4.40,< 4.40,6.59

SMILES,MIC80 [1] [µM],MIC80 [2] [µM],half-life [3] [min],half-life [4] [min],solubility [5] [µg/mL],solubility [6] [µg/mL],pIC50 [7],pIC50 [8],pIC50 [9],pIC50 [10],pIC50 [11]
CCc1nc2cc(Cl)ccn2c1C(=O)NCc1ccc(-c2ccc(C)cc2)cc1,0.00135,< 0.0005,25.4,23.1,,,,,,,
CCc1nc2ccc(Cl)cn2c1C(=O)NCc1ccc(N2CCN(c3ccc(OC(F)(F)F)cc3)CC2)cc1,0.00023,< 0.0005,> 120,> 60,1.1,12.1,< 4.40,4.94,< 4.40,< 4.40,6.24
CCc1nc2ccc(Cl)cn2c1C(=O)NCc1ccc(N2CCN(c3ccc(F)cc3)CC2)cc1,0.0003,< 0.0005,> 120,33.3,1.31,38.5,5.88,6.31,< 4.40,< 4.40,5.88
CCc1nc2ccc(Cl)cn2c1C(=O)Nc1ccc(-c2ccccc2)cc1,> 10,> 10,,,,,,,,,
CCc1nc2ccc(Cl)cn2c1CNCc1ccc(-c2ccccc2)cc1,0.2,0.81,,,,,,,,,
CCc1nc2ccc(Cl)cn2c1NC(=O)Cc1ccc(-c2ccccc2)cc1,0.69,1.67,,,,,,,,,
CCc1nc2cc(Cl)ccn2c1C(=O)NCc1ccc(-c2ccncc2)cc1,0.74,2.22,28.9,,,,,,,,
CCc1nc2ccc(Cl)cn2c1C(=O)N(C)Cc1ccc(-c2ccccc2)cc1,0.97,8.69,,,,,,,,,
CCc1nc2cc(Cl)ccn2c1C(=O)NCc1ccc(N2CCN(c3ccc(OC(F)(F)F)cc3)CC2)cc1,0.00011,0.0018,> 120,> 60,,,< 4.40,< 4.40,< 4.40,< 4.40,6.77
CCc1nc2ccc(Cl)cn2c1C(=O)NCc1ccc(-c2ccc(C#N)cc2)cc1,0.00068,< 0.0005,> 120,> 60,0.61,1.06,,,,,
CCc1nc2cc(Cl)ccn2c1C(=O)NCc1ccc(-c2ccc(C(=O)O)cc2)cc1,0.217,0.25,> 120,> 120,,,,,,,
CCc1nc2ccc(Cl)cn2c1C(=O)NCc1ccc(-c2ccccc2Cl)cc1,0.0093,0.043,38.9,13.1,,,,,,,
CCc1nc2ccc(Cl)cn2c1C(=O)NCc1ccc(N2CCC(c3ccc(F)cc3)CC2)cc1,0.00036,< 0.0005,62.6,20.3,3.99,38.5,< 4.40,< 4.40,< 4.40,< 4.40,< 4.40
CO[C@H]1/C=C/O[C@@]2(C)Oc3c(C)c(O)c4c(O)c(c(/C=N/N5CCN(C)CC5)c(O)c4c3C2=O)NC(=O)/C(C)=C\C=C\[C@H](C)[C@H](O)[C@@H](C)[C@@H](O)[C@@H](C)[C@H](OC(C)=O)[C@@H]1C [RIFAMPIN],0.18,0.0266,,,,,,,,,
CCc1nc2cc(Cl)ccn2c1C(=O)NCc1ccc(-c2ccc(C(C)(C)C)cc2)cc1,0.00046,0.012,18.5,50.7,,,,,,,
CCc1nc2ccc(Cl)cn2c1C(=O)NCc1ccc(-c2ccc(Cl)cc2)cc1,0.00045,0.0009,83,> 60,1.97,1.42,,,,,
CCc1nc2ccc(Cl)cn2c1CC(=O)Nc1ccc(-c2ccccc2)cc1,> 10,> 10,,,,,,,,,
CC(C)c1nc2ccccn2c1C(=O)NCc1ccc(-c2ccccc2)cc1,3.13,3.13,31.6,,,,,,,,
CCc1nc2cc(Cl)ccn2c1C(=O)NCc1ccc(N2CCC(c3ccc(F)cc3)CC2)cc1,0.00066,0.54,6.8,18.4,,,6.22,5.68,< 4.40,< 4.40,6.30
